Screening results (PubChem)
CHOP inh = inhibitors of CHOP induction in ER stress response. AID 2732. inhibition, % at 10 µM. 3.8% of 220,000 active. CHO-K1 CHOP-promoter luciferase, tunicamycin-induced, 15-18 h;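 active means compounds that reduced the stress-induced luciferase reporter signal by more than about 70% of percent inhibition, limit read from the data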
NOD2-RIPK2 inh = inhibitors of human NOD2-RIPK2 interaction; O43353; CHO BLA complementation NOD2-RIPK2, CCF4 ratio; inhibition, % at 4.98 µM; 0.38% of 360,000 active; in the data active means inhibition above about 21%
Target sequence (O43353 whole entry, looked up): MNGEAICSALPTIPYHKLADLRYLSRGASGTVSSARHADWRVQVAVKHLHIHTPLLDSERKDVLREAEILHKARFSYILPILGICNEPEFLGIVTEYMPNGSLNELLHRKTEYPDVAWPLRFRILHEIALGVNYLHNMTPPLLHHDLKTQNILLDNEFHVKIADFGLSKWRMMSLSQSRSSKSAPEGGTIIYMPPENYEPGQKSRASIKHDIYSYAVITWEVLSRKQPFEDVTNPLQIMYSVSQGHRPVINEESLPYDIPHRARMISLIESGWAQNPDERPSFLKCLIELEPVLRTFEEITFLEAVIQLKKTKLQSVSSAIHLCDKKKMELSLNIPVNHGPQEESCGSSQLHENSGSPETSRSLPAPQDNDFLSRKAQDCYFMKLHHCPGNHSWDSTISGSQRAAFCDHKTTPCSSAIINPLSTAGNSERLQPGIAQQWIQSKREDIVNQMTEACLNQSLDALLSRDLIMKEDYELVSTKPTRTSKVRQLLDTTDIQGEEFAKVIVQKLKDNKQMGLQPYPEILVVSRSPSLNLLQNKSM
XBP1 UPR activ = activators of adaptive arm of unfolded protein response (XBP1); activation, % at 20 µM; CHO-XBP1 luciferase reporter, IRE1-XBP1 UPR activation, luminescence; percent of tunicamycin response, DMSO as zero; 0.33% of 330,000 active;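 active means versus positive control, 20 µM dose yields 30% or more activation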
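Material: CHO cell line with stable XBP1 luciferase reporter; buffer or medium: F12 medium containing 10% fetal bovine serum; compound: single point, 20 µM final compound, 1% DMSO; incubation: 6 h treatment, 37 °C; measured by: glow luminescence from Steady-Glo reagent; evaluation: activation, % of tunicamycin; control set: tunicamycin high, DMSO low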
TLR9-MyD88 inh = inhibitors of human TLR9-MyD88 binding; Q9NR96+Q99836; CHO BLA complementation TLR9-MyD88, CCF4 FRET ratio; inhibition, % at 4.98 µM; 0.21% of 340,000 active; AID 504734;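 active means inhibition above the mean over all tested compounds plus 3 SD, cut at about 21% in these data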
TLR4-MyD88 BLA = TLR4-MyD88 interaction inhibition in cells; AID 861; inhibition, % at 8.4 µM; O00206+Q99836; HeLa CL3-4 TLR4/MyD88 BLA complementation, FRET ratio; 0.18% of 200,000 active; in the data active means inhibition above about 25%
CHOP UPR activ = apoptotic UPR (CHOP) activation; CHO-CHOP luciferase reporter, luminescence; percent of tunicamycin response over DMSO baseline; 0.34% of 330,000 active; activation, % at 10 µM; AID 449763;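 active means at 10 µM dose, activation of 40% or more, normalized to positive control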
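Evaluation: % reporter activation, DMSO baseline versus tunicamycin full activation; System: CHO-CHOP luciferase reporter cell line; Input: 500 cells/well; Incubation: 6 h compound treatment, 37 °C; Measured by: Steady-Glo luciferase luminescence; Dosing: one dose, 10 µM in 0.5% DMSO; Buffer or medium: F12 medium, 10% FBS; Benchmarks: positive tunicamycin 10 µg/mL, negative DMSO alone.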
Each line names hits and unclear results; the compound was inactive in the other large screens. The entries come from a sample that favours hits as a whole.

COc1ccc(N2C(=O)CSC23CCC(C(C)(C)C)CC3)cc1 (stereo not drawn)	CHOP inh 79
Oc1ccc(Nc2nc(N3CCCC3)c3ccccc3n2)cc1	none (no result: CHOP inh)
COc1cccc(-c2ccc(C#N)c(OC(=O)c3ccc(Cl)cc3)n2)c1	CHOP inh 80
CC1CCN(CC(=O)N2c3ccccc3CCc3ccccc32)CC1	none
CC(NC(=O)COC(=O)c1cn(-c2ccccc2)nc1-c1cccs1)c1ccccc1 (stereo not drawn)	CHOP inh 90.4
CCOC1CCCc2oc(-c3ccc(N(C)C)cc3)c(C(=O)OC)c21 (stereo not drawn)	none (no result: CHOP inh, XBP1 UPR activ, TLR9-MyD88 inh, TLR4-MyD88 BLA, CHOP UPR activ)
S=C(NCc1ccccc1)NNc1nc2ccccc2[nH]1	none
Cc1ccc(NC(=O)CN(C)C(=O)c2n[nH]c(=O)c3ccccc23)cc1	none
CC(=O)Oc1ccc(-n2c(=O)c3ccccc3c3ccccc3c2=O)cc1	none
CC(=O)Oc1ccc(N2C(=O)C3C4C=CC(CO)(O4)C3C2=O)cc1 (stereo not drawn)	none
CC(NC(=O)C1CCN(S(=O)(=O)c2cnc[nH]2)CC1)c1ccccc1 (stereo not drawn)	none
CCCNC(=O)C1(C)CCCN(C(=O)COc2ccc(C(C)(C)C)cc2)C1 (stereo not drawn)	none (no result: CHOP inh, XBP1 UPR activ, TLR9-MyD88 inh, TLR4-MyD88 BLA, CHOP UPR activ)
CCOC(=O)c1ccc(NC(=O)c2cccc(S(=O)(=O)N3c4ccccc4CC3C)c2)s1 (stereo not drawn)	CHOP inh 71.5
COc1cc(C(=O)Nc2cccc(-c3nc4cc(C)cc(C)c4o3)c2)cc(OC)c1OC	CHOP inh 76.0 (no result: XBP1 UPR activ, CHOP UPR activ)
CC(C)COc1nc2ccccc2c(=O)n1OCC(=O)O	none
CCOC(=O)NC(NCc1cccc(C(F)(F)F)c1)(C(F)(F)F)C(F)(F)F	none
CCCOc1ccc(-c2nnn(CC(=O)c3c[nH]c4ccccc34)n2)cc1	CHOP inh 85
CN(/C=C/C(=C\C=[N+](C)c1ccccc1)OCCCS(=O)(=O)[O-])c1ccccc1	none
COc1cc(C(=O)Nc2ccc(-c3nc4cc(C)ccc4o3)c(O)c2)cc(OC)c1OC	none
O=S(=O)(c1ccccc1)N1CCCc2ccccc21	none (no result: CHOP inh, NOD2-RIPK2 inh, TLR9-MyD88 inh, TLR4-MyD88 BLA)
O=C(CC1S/C(=N/N=C/c2cccs2)NC1=O)Nc1ccc(Cl)cc1 (stereo not drawn)	CHOP inh 94
Oc1ccc(-c2nc3c4c(ncn3n2)-c2ccccc2CC42CCCC2)cc1	CHOP inh 106
CCCN1c2cccc3cccc(c23)S1(=O)=O	none
COc1ccc(NC(=O)N2CCCC(c3nc(-c4ccc(OC)cc4)no3)C2)cc1 (stereo not drawn)	none
COc1ccc(N2C(=O)CSC23CCCCC3)cc1	none
CCCCCOC(=O)Nc1nnc(CCCCC)s1	CHOP inh 95.1
c1ccc(-c2nc(-n3nc4ccccc4n3)nc3ccccc23)cc1	CHOP inh 74
O=S(=O)(NC1CC1)c1ccc(S(=O)(=O)N2CCCc3ccccc32)cc1	CHOP inh 73
COc1ccc(/C=N/NC(=S)Nc2ccccc2)cc1COc1cccc(C)c1C	CHOP inh 91 (no result: TLR4-MyD88 BLA)
Cc1ccc(NC(=O)COC(=O)c2ccccc2Nc2ccccc2)cc1	CHOP inh 77
CC(=O)c1cccc(N=c2scc(-c3ccc(S(=O)(=O)N4CCOCC4)cc3)n2CCO)c1	none
CCOC(=O)c1ccc(NC(=O)Cn2nnc(-c3ccccc3)n2)cc1	none
COc1ccc(OC)c(NC(=O)CSc2nc3ccccc3c3nc4ccccc4n23)c1	CHOP inh 78 (no result: NOD2-RIPK2 inh, XBP1 UPR activ, TLR9-MyD88 inh, CHOP UPR activ)
O=C(CCN1CCN(Cc2ccccc2)CC1)Nc1ccc(OCc2ccccc2)cc1	CHOP inh 70
CCCC[C@@H]1CNCCN1CCc1cccc2ccccc12	none (no result: CHOP inh, TLR4-MyD88 BLA)
COc1cc(/C=N\NC(=O)C2CC3C=CC2C3)ccc1O (stereo not drawn)	none
CNS(=O)(=O)c1cccc(C(=O)OCc2cc(Cl)cc3c2OCOC3)c1	CHOP inh 75
CCNC(=O)C1(C)CCCN(C(=O)c2cc(-c3ccccc3)cs2)C1 (stereo not drawn)	none (no result: CHOP inh, XBP1 UPR activ, TLR9-MyD88 inh, TLR4-MyD88 BLA, CHOP UPR activ)
Cc1cc(C(C)(C)C)cc(S(=O)(=O)Nc2ccc(O)c(C(=O)O)c2)c1C	none
CCc1nnc(NC(=O)CSc2nnc(C)c(=O)n2N)s1	none (no result: CHOP inh, TLR4-MyD88 BLA)
CCCOc1ccc(NC(=O)CC2C(=O)N(CC)C(=S)N2CCCN2CCN(Cc3ccccc3)CC2)cc1 (stereo not drawn)	CHOP inh 92
O=S1(=O)Cc2cc3ccccc3cc2C1	none
O=C(Nc1ccccc1)Nc1snnc1C(=O)Nc1cccc(O)c1	CHOP inh 78
O=C1Nc2ccccc2Oc2cc([N+](=O)[O-])cc(Oc3ccccc3)c21	none
CCOCCn1c(=NC(=O)c2cc(Cl)sc2Cl)sc2cc(S(N)(=O)=O)ccc21	CHOP inh 90.4 (no result: NOD2-RIPK2 inh, TLR9-MyD88 inh)
COCCCn1cc(CN2CC(N3CCN(Cc4ccccc4F)CC3)CS2(=O)=O)nn1 (stereo not drawn)	none (no result: CHOP inh, XBP1 UPR activ, TLR9-MyD88 inh, TLR4-MyD88 BLA, CHOP UPR activ)
O=C(NCCC(F)(F)F)C1Cc2c(-c3ccc(Cl)cc3)ccnc2O1 (stereo not drawn)	none (no result: CHOP inh, XBP1 UPR activ, TLR9-MyD88 inh, TLR4-MyD88 BLA, CHOP UPR activ)
O=C(CN1CCN(c2ccc(F)cc2)CC1)Nc1ccc(S(=O)(=O)N2CCOCC2)cc1	none (no result: CHOP inh, TLR4-MyD88 BLA)
Cc1ccc(NC(=O)CCn2nc([N+](=O)[O-])cc2C)nc1	none
Clc1cccc(Cl)c1Cn1cnc2c(N3CCCCCC3)ncnc21	CHOP inh 76
Cc1cc(C)cc(NS(=O)(=O)c2ccc3c(c2)c(=O)n(C)c(=O)n3C)c1	CHOP inh 93
O=C(Nc1ccc(CN2CCOCC2)cc1)c1ccc(-c2ccc(Br)cc2)o1	CHOP inh 80
COc1ccc(N2CCN(S(=O)(=O)c3ccc4c(c3)CCCC4)CC2)c([N+](=O)[O-])c1	CHOP inh 71
COc1ccccc1NC(=S)N1CC(C)OC(C)C1 (stereo not drawn)	none
CCc1nc(SCC(=O)NC2CC2)c2c(C)c(C)sc2n1	none (no result: CHOP inh, TLR4-MyD88 BLA)
CCCCN(C(=O)NC(=O)Nc1cccc(C)c1C)S(C)(=O)=O	CHOP inh 81
COc1ccc(S(=O)(=O)Nc2ccc3ccccc3c2)cc1C	CHOP inh 89
CCc1ccc(S(=O)(=O)NCc2csc(-c3ccccc3)n2)s1	CHOP inh 73
O=c1c2[nH]c3ccccc3c2ncn1CCN1CCNCC1	CHOP inh 89
CN(c1ccc(C(=O)N2CCCCC2)cc1)S(C)(=O)=O	CHOP inh 79
Cc1ccc(NC(=O)COC(=O)CC2CCCC2)cc1Cl	CHOP inh 72
O=C(CSc1nnnn1-c1ccccc1)Nc1nc(-c2ccccc2)ns1	CHOP inh 86
